From PubChem BioAssay
TAAR1 agonist = human TAAR1 agonists, primary screen, Fluo-8 calcium fluorescence, CHO RD-HGA16 cells; Trace amine-associated receptor 1 (Homo sapiens), Q96RJ0; vehicle wells 0%, saturating PEA agonist 100%; activation, % at 3 µM; hit rate 0.99% among 360,000; AID 624467, 2012;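 active = activation above the mean activation of all test compounds in the run plus 3 SD, cut at about 38% in these data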
Target sequence (Q96RJ0 whole entry, looked up): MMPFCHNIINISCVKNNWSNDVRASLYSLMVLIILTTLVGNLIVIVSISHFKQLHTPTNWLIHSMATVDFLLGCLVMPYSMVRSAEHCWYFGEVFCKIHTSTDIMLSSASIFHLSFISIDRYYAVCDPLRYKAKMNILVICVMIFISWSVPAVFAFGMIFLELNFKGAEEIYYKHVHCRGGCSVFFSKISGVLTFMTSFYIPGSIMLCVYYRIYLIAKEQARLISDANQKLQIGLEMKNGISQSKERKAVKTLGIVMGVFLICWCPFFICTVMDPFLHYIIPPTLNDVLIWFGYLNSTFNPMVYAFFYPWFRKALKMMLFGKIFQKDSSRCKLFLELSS
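Test system: RD-HGA16 (CHO) cells co-expressing Gα16 and hTAAR1 | Doses: Single dose, 3 µM | Schedule: 17-24 h seeding, 75 min 37 °C dye, 30 min RT | Evaluation: % activation from peak over basal fluorescence ratio, DMSO-to-PEA scaled | Technique: Kinetic Fluo-8 calcium fluorescence | Benchmarks: Low control DMSO, high control PEA (EC100)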
OXTR ag = human OXTR agonists, primary screen, fluorescence, CHO-OTR cells, Fluo-8 calcium; Oxytocin receptor (Homo sapiens), P30559; Fluo-8 calcium fluorescence; normalized: DMSO 0%, oxytocin 100%; activation, % at 3 µM; hit rate 0.32% among 320,000;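 active = activation above the mean of all tested compounds plus 3 SD, cutoff set per screening run, cut at about 20% in these data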;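 note: peak over basal fluorescence ratio from a 100 s FLIPR kinetic read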
V1aR counter = agonists of human V1a receptor, primary screen, counter-screen for OXTR agonist project, fluorescence, CHO-V1R cells; Vasopressin V1a receptor (Homo sapiens), P37288; Fluo-8 calcium fluorescence, agonist mode; 0% DMSO, 100% 3 nM vasopressin; activation, % at 3 µM; hit rate 0.25% among 320,000;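 active = activation above the mean activation of all tested compounds plus 3 SD, per screening run, cut at about 20% in these data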;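 note: signal is peak over basal fluorescence ratio across a 100 second FLIPR read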
Target sequence (P37288 whole entry, looked up): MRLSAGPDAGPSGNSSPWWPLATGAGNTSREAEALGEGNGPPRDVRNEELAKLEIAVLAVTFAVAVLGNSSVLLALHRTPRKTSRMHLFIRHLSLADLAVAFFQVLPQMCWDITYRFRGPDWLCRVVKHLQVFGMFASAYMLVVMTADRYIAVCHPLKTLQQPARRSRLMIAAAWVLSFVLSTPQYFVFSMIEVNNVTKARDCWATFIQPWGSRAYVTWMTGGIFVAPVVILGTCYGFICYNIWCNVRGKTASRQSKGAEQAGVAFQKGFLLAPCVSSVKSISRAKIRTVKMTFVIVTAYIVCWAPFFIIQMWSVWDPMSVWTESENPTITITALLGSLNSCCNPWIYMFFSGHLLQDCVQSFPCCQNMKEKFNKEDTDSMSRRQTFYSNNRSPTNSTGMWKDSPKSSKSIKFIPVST
OXTR potentiator = human OXTR potentiators, primary screen, fluorescence, CHO-OTR cells, Fluo-8 calcium. Oxytocin receptor (Homo sapiens), P30559. Fluo-8 calcium fluorescence, potentiator mode; 0% = oxytocin EC15, 100% = EC100. activation, % at 3 µM. hit rate 0.061% among 320,000;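 active = activation above that plate's cutoff, the mean activation of tested compounds plus 3 SD, cut at about 6.6% in these data, passing the limit was not always enough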
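Assay system: CHO-OTR cells, human receptor / Also added: oxytocin at about EC15, sub-maximal agonist stimulus / Dosing: single dose, 3.0 µM nominal final compound concentration / Incubation: 6 min pre-incubation, 100 s read / Technique: Fluo-8 calcium dye fluorescence / Read-out: % activation vs EC15 and EC100 oxytocin / Benchmarks: EC15 oxytocin low, 75 nM oxytocin high / Replicates: singlicate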
TAAR1 antag = human TAAR1 antagonists, primary screen, Fluo-8 calcium fluorescence, CHO RD-HGA16 cells; Trace amine-associated receptor 1 (Homo sapiens), Q96RJ0; antagonist; inhibition, % at 3 µM; hit rate 1.5% among 360,000;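 active = inhibition above a per-plate cutoff, the mean inhibition of test compounds on that plate plus 3 SD, cut at about 49% in these data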
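System: CHO RD-HGA16 cells bearing hTAAR1. Reagent: EC80 β-phenethylamine stimulus. Schedule: seeding 17-24 h prior, 75-min 37 °C, 30-min RT dye loading. Signal: Fluo-8 intracellular calcium dye fluorescence, real-time kinetic reads. Read-out: % inhibition from peak post-agonist over basal fluorescence ratio. Benchmarks: vehicle wells and EC80 agonist wells. Replicates: n of 1.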
TAAR1 ag confirm = human TAAR1 agonists, retest of hits, confirmation, Fluo-8 calcium fluorescence, CHO RD-HGA16 cells. AID 651783, 2012. hit rate 82% among 2,400. scaled: DMSO 0%, maximal phenethylamine 100%. shares compounds with TAAR1 agonist. activation, % at 3 µM;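 active = activation above a cutoff set at the run's mean compound activation plus 3 SD, cut at about 39% in these data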
Ga16 nonsel ag = nonselective calcium mobilization agonists, CHO-Ga16 cells, counter-screen for hTAAR1 agonist project, cell-based, fluorescence, CHO-Ga16 parental line | shares compounds with TAAR1 agonist | Fluo-8 calcium fluorescence; normalized to maximal ATP response, DMSO zero | activation, % at 3 µM | hit rate 50% among 2,400 | AID 651787, 2012;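 active = activation above the run cutoff, the mean activation over all tested wells plus 3 SD, cut at about 12% in these data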
TAAR1 desens = TAAR1 desensitization by agonist hits, confirmation, counter-screen for TAAR1 agonist project, cell-based, fluorescence, tachyphylaxis; shares compounds with TAAR1 agonist; CHO RD-HGA16 hTAAR1, Fluo-8 calcium, beta-PEA response inhibition; inhibition, % at 3 µM; hit rate 46% among 2,400; AID 651951, 2012;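 active = inhibition above the run cutoff, the mean inhibition of all test compounds plus 3 SD, cut at about 49% in these data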;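 note: beta-PEA stimulus applied at its EC80; loss of beta-PEA calcium signal after compound pretreatment read as receptor desensitization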
Ga16 antag count = inhibition of ATP-evoked calcium response in CHO-Ga16 cells, counter-screen for TAAR1 agonist project, cell-based, fluorescence; shares compounds with TAAR1 agonist; hit rate 39% among 2,400; inhibition, % at 3 µM; AID 651952, 2012; CHO-Ga16 ATP-induced calcium, Fluo-8 fluorescence;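 active = inhibition above the plate's mean compound inhibition plus 3 SD, computed per plate, cut at about 22% in these data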
A number is an active result; n = inactive; x = not tested or not shown. This is a sample that favours compounds with a hit; in the whole collection about 2.3% have one here.

SMILES	TAAR1 agonist	OXTR ag	V1aR counter	OXTR potentiator	TAAR1 antag	TAAR1 ag confirm	Ga16 nonsel ag	TAAR1 desens	Ga16 antag count
CC(C)(C)c1ccc(C2(C)NC(=O)N(CC(=O)c3ccc[nH]3)C2=O)cc1 (centres undefined)	56	n	n	n	n	n	13	n	n
CCCc1nn2c(-c3ccccc3)nnc2o1	n	x	x	x	n	x	x	x	x
CN(CCc1ccccc1)Cc1nc(-c2cnccn2)no1	52.5	n	n	n	n	n	n	n	n
O=C(N/N=C/c1cccc(O)c1)N/N=C/c1cccc(O)c1	46	n	n	n	n	81	n	n	n
COc1ccc(C2(C)NC(=O)N(CC(=O)c3cc(C)n(C4CC4)c3C)C2=O)cc1 (centres undefined)	137	49	45	n	83	104	50	n	26
Cc1ccc(C)c(NC(=O)C2CCCN2C(=O)NC2CCCCC2)c1 (centres undefined)	n	n	n	n	n	x	x	x	x
O=C(COc1ccc(Cl)cc1Cl)NC(=S)N1CCCc2ccccc21	50.9	n	n	n	n	n	n	n	n
O=C(c1ccccc1)N1CCC(c2nc(-c3ccc(S(=O)(=O)NCC4CCCO4)cc3)no2)CC1 (centres undefined)	43	n	n	n	n	n	n	n	27
CC(CNC(=O)C1CCCCC1C(=O)O)c1ccccc1 (centres undefined)	x	n	n	n	x	x	n	x	n
Cc1ccc(NC(=O)C(C)N2C(=O)c3ccccc3C2=O)c(C)c1 (centres undefined)	n	n	n	n	n	x	x	x	x
O=C(CCCCl)N1CCc2[nH]c3ccccc3c2C1	88.8	x	x	x	86.6	96.8	n	92.5	n
COc1ccc(-c2n[nH]c(C)c2-c2cscn2)c(O)c1	n	n	n	n	n	x	x	x	x
COc1ccccc1NC(=O)Nc1nc(CC(=O)Nc2ccc(F)c(F)c2)cs1	n	n	n	n	n	x	x	x	x
O=C(NCCc1cccs1)C1CC(c2ccccc2[N+](=O)[O-])=NO1 (centres undefined)	46	n	n	n	n	57	n	n	n
C=CCn1c(SCC(=O)NCCc2ccccc2)nnc1C(C)NC(=O)c1cccs1 (centres undefined)	49	n	n	n	n	66	n	n	n
CCOc1ccc(S(=O)(=O)NCCC(=O)N2CCCC(C)C2)cc1 (centres undefined)	n	n	n	n	n	x	x	x	x
Fc1cccc(CCN2CCNC[C@H]2Cc2cccc3ccccc23)c1	68	n	n	n	n	80	16	n	27
CCOC(=O)/C(=C\C=C1/Sc2cc(OCC)c(OCC)cc2N1CC)C(C)=O	121	148	92	n	62	167	225	80	86
N/C(Cc1cccc2ccccc12)=N\OC(=O)c1ccc2c(c1)OCO2	74	n	n	n	49	n	n	n	n
Cn1c(Cc2cccs2)nnc1SCC(=O)N1CCCc2ccccc21	n	n	n	n	n	x	x	x	x
COc1ccc(CC(N)c2csc(NC(=O)c3cccc(OC(F)(F)F)c3)n2)cc1 (centres undefined)	n	x	x	x	n	x	x	x	x
COC(=O)c1ccc2c(=O)n(CC3CCCO3)c(SCC(=O)Nc3ccccc3Cl)nc2c1 (centres undefined)	n	n	n	n	n	x	x	x	x
COc1cccc(C=NNc2nc3ccccc3s2)c1OC	n	x	x	x	n	x	x	x	x
CCOc1ccc(S(=O)(=O)N2CCCCC2)cc1NC(=O)CN1C(=O)NC(CC)(c2ccccc2)C1=O (centres undefined)	n	n	n	n	n	x	x	x	x
O=C(Nc1ccc(N2CCN(C(=O)c3cccs3)CC2)c(Cl)c1)c1ccco1	n	n	n	n	n	x	x	x	x
SMILES	TAAR1 agonist	OXTR ag	V1aR counter	OXTR potentiator	TAAR1 antag	TAAR1 ag confirm	Ga16 nonsel ag	TAAR1 desens	Ga16 antag count
O=C(CSc1ccccc1)Nc1ccc(C(=O)Nc2ccc(O)cc2)cc1	75	x	x	x	n	n	n	n	n
C=CCN1C(=O)c2ccc(C(=O)NCCOc3ccccc3F)cc2C1=O	n	n	n	n	n	x	x	x	x
CCCCNC(=O)CSc1nc(N)c(C(=O)Nc2ccc(OC)cc2)s1	n	n	n	n	n	x	x	x	x
COc1ccc(NC(=O)C[C@H]2C(=O)N(c3ccc(Br)cc3)C[C@@H]2c2ccc(OC)cc2)cc1	n	x	x	x	n	x	x	x	x
COc1ccc(C(=O)NC(=S)NNC(=O)c2cccc(C)c2)cc1	170	70	95	n	104	148	122	106	74
Cc1ccccc1CN(C)CC(=O)Nc1cccc(S(=O)(=O)N(C)c2ccccc2)c1	n	n	n	n	n	x	x	x	x
COc1ccc(CN(C)CC(=O)NCC(=O)Nc2c(C)cccc2C)cc1	n	n	n	n	n	x	x	x	x
Cc1ccccc1Oc1ccc(Oc2ccccc2C)nn1	60	n	n	n	n	n	n	n	n
CCOc1ccc(NC(=O)Cn2nnc(-c3ccccc3F)n2)cc1	75	n	n	n	n	n	n	n	n
COc1ccc(CCNC(=O)COc2nncc3ccccc23)cc1	n	n	n	n	n	x	x	x	x
C[C@H](NC(=O)c1[nH]cnc1C(=O)N[C@H](C)c1ccccc1)c1ccccc1	47	n	n	n	n	41	n	n	n
Nc1nc(CN2CCc3ccccc3C2)nc(Nc2ccccc2)n1	59	n	n	n	n	85	n	n	n
O=C(NCCNCC(O)COc1ccc(O)cc1)N1CCOCC1 (centres undefined)	n	x	x	x	n	x	x	x	x
O=C(Nc1cccc(C(=O)Nc2ccc(Cl)cn2)c1)c1ccccc1	87	n	n	n	86	n	n	n	n
COc1ccccc1C(=O)NNC(=S)NC(=O)c1cccs1	106	30	51	n	n	103	77	n	38
CCOC(=O)Cn1c(=N)n(CCOc2ccc3ccccc3c2)c2ccccc21	58	n	n	n	n	57	26	51	41
